The target in the test is T1, 5-hydroxytryptamine receptor 1A (Homo sapiens, UniProt P08908).
T1 sequence (P08908 whole entry): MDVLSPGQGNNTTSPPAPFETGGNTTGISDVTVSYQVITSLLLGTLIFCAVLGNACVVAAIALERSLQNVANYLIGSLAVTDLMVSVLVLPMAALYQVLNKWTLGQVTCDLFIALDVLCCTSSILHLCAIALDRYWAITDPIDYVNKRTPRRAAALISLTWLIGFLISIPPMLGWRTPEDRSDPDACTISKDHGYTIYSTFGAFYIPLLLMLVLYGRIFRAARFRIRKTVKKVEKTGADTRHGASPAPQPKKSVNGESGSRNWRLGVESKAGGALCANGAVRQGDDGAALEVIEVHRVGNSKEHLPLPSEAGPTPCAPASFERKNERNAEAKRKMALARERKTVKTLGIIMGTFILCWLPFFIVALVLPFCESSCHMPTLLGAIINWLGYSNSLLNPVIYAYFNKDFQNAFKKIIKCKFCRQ
Nature of the test: Displacement of [3H]8-OH-DPAT from human 5HT1A expressed in LM(tk-) cells. In short, it runs like this:
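Human 5-HT1A was cloned into L-M(tk-) cells, and membrane homogenates were prepared. Binding used [3H]-8-OH-DPAT as radioligand. Ki (nM) is the mean of runs in triplicate.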

As a reminder, the Ki is a dissociation constant, usually derived from enzyme kinetics or from competition with a known ligand. Take `C[C@H]1CN(c2cccc3cc(F)ccc23)CCN1CC[C@H]1OCC2=CC(C(N)=O)=CCC21` (stereo partly drawn) [(1R)-1-(2-((S)-4-(6-fluoronaphthalen-1-yl)-2-methylpiperazin-1-yl)ethyl)-1,3,7,7a-tetrahydroisobenzofuran-5-carboxamide]: the Ki was determined as 0.013 µM.

The record behind these values is BindingDB's records for doi:10.1016/j.bmcl.2007.03.101 (Eli Lilly, 2007).
